Assay results from ChEMBL document CHEMBL2046284, “N-Pyridyl and Pyrimidine Benzamides as KCNQ2/Q3 Potassium Channel Openers for the Treatment of Epilepsy” (ACS Med Chem Lett, 2011).
Calls of active or inactive are those of the source. No cut-off for these calls is given here.

Columns and labels:
[1] = biological target: Voltage-gated potassium channel, IKs; KCNQ1(Kv7.1)/KCNE1(MinK) (Homo sapiens, UniProt P15382+P51787); assay: Antagonist activity at KCNQ1/MINK expressed in CHO cells assessed as inhibition of KCl-induced 86Rb+ efflux incubated for 10 mins prior to KCl-induction by liquid scintillation counting; format: functional, cell-based
Voltage-gated potassium channel, IKs; KCNQ1(Kv7.1)/KCNE1(MinK), sequence (P51787 whole entry): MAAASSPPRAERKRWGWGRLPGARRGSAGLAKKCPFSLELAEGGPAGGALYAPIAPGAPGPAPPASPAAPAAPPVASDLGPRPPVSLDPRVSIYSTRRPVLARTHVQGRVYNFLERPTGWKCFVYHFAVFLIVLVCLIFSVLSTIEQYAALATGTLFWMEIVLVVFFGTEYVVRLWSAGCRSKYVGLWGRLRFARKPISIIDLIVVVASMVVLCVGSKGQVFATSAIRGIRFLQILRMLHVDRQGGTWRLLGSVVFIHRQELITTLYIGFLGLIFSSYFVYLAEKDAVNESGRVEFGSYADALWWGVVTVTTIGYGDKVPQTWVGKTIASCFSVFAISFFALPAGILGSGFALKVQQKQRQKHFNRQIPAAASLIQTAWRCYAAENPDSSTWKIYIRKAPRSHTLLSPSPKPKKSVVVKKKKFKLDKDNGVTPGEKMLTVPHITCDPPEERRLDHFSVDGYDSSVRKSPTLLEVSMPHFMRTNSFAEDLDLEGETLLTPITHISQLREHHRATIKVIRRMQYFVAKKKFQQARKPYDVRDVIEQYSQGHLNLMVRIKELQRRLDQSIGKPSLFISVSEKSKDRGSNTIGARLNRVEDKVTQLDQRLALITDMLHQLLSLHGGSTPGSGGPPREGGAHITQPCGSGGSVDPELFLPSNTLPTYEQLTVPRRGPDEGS

[2] = biological target: Voltage-gated potassium channel, KQT; KCNQ2(Kv7.2)/KCNQ3(Kv7.3) (Homo sapiens, UniProt O43525+O43526); assay: Agonist activity at KCNQ2/KCNQ3 expressed in CHO cells assessed as increase in KCl-induced 86Rb+ efflux incubated for 10 mins prior to KCl-induction by liquid scintillation counting; format: functional, cell-based
Voltage-gated potassium channel, KQT; KCNQ2(Kv7.2)/KCNQ3(Kv7.3), sequence (O43526 whole entry): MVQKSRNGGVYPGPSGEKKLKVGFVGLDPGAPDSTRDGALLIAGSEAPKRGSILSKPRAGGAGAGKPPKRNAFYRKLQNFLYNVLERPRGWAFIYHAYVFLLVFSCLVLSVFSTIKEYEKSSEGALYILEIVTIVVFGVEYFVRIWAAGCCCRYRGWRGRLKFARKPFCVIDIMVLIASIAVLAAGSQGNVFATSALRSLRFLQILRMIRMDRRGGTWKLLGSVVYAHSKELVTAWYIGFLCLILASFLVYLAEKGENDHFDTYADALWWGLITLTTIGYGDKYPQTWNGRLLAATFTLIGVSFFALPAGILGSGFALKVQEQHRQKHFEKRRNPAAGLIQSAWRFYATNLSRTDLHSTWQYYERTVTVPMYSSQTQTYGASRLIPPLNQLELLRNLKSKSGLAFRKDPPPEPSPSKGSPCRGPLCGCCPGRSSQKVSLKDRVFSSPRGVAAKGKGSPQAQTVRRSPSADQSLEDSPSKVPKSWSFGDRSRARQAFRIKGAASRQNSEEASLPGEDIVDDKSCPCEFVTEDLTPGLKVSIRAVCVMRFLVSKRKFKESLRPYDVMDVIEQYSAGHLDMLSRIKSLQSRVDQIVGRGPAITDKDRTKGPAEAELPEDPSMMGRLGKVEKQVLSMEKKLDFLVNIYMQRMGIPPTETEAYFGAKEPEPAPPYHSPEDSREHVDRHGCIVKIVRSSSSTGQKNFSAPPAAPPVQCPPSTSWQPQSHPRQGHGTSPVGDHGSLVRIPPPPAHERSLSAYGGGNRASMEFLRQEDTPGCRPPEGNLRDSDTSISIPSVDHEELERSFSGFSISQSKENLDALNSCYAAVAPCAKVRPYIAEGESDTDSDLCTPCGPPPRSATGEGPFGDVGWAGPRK
Voltage-gated potassium channel, KQT; KCNQ2(Kv7.2)/KCNQ3(Kv7.3), sequence (O43525 whole entry): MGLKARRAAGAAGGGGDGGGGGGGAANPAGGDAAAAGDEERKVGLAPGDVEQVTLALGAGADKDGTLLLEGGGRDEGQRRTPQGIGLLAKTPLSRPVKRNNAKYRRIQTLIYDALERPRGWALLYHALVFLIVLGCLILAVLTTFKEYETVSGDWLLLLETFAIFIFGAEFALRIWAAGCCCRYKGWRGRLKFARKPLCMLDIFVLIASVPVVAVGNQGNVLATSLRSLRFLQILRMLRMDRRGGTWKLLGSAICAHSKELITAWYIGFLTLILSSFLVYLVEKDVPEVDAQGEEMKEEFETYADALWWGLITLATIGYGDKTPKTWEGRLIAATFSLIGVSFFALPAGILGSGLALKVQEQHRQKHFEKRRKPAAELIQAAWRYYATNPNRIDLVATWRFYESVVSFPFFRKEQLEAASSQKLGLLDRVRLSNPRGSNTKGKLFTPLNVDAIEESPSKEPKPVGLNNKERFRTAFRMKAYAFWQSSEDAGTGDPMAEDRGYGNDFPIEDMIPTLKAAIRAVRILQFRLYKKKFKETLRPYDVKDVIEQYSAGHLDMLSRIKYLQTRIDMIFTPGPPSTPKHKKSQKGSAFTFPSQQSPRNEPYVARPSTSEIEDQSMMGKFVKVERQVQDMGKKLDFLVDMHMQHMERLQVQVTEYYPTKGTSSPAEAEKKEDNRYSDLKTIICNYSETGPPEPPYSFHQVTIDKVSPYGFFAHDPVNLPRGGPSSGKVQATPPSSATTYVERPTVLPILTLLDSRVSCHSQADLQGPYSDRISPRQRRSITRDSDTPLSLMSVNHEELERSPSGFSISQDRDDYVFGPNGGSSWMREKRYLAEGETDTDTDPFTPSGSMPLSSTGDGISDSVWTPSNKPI

[3] = Agonist activity at KCNQ expressed in CHO cells assessed as increase in KCl-induced 86Rb+ efflux incubated for 10 mins prior to KCl-induction by liquid scintillation; format: functional, cell-based
[4] = biological target: Voltage-gated potassium channel KCNQ3/KCNQ5 (Homo sapiens, UniProt O43525+Q9NR82); assay: Agonist activity at KCNQ3/KCNQ5 expressed in CHO cells increase in KCl-induced 86Rb+ efflux incubated for 10 mins prior to KCl-induction by liquid scintillation counting; format: functional, cell-based
Voltage-gated potassium channel KCNQ3/KCNQ5, sequence (O43525 whole entry): as above
Voltage-gated potassium channel KCNQ3/KCNQ5, sequence (Q9NR82 whole entry): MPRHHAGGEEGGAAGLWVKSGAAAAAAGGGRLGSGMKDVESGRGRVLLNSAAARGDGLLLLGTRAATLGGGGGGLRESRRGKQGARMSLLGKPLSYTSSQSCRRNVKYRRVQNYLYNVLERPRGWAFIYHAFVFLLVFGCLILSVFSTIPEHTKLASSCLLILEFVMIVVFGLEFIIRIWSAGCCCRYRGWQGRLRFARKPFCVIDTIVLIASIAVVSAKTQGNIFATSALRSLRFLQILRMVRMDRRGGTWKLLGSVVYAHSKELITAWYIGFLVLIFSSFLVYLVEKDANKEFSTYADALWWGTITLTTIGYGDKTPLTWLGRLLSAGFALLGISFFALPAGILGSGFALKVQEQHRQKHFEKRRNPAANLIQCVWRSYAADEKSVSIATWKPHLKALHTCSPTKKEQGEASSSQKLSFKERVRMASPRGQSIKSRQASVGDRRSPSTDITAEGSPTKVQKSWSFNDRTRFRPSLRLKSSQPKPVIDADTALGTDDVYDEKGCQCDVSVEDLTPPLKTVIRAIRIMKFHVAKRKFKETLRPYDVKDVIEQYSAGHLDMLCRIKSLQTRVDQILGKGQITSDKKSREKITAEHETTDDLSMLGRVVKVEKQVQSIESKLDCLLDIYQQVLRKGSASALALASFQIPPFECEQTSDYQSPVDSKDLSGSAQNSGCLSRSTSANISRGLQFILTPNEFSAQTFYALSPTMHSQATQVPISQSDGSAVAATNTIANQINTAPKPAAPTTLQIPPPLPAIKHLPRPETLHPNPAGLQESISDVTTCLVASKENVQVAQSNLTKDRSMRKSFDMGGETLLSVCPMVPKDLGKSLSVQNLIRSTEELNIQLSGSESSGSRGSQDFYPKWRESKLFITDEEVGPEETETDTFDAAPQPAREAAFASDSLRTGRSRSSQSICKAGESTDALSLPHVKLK

[5] = Clearance in Sprague-Dawley rat at 2mg/kg, iv; format: ADME, organism-based; details: in vivo
Outline: (§1)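 Rats received a single 2 mg/kg intravenous dose. Half-life and clearance were determined, and volume of distribution (Vz) was calculated from the terminal phase.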

[6] = Selectivity ratio of EC50 for KCNQ3/KCNQ5 to EC50 for KCNQ2/KCNQ3
[7] = Inhibition of L-type calcium channel
Rattus norvegicus [8] = assay: Volume of distribution during terminal phase in Sprague-Dawley rat at 2 mg/kg, iv; format: ADME, organism-based; design: dose 2 mg/kg, route intravenous; details: in vivo; outline: as §1
[9] = Tmax in Sprague-Dawley rat at 2 mg/kg, po; format: ADME, organism-based; design: dose 2 mg/kg, route oral; details: in vivo
[10] = Half life in Sprague-Dawley rat at 2mg/kg, iv; format: ADME, organism-based; details: in vivo; outline: as §1
Rattus norvegicus [11] = assay: Antiepileptic activity in po dosed Wistar rat assessed as latency in maximum electric shock-induced hind limb extension administered 30 mins prior to electric shock-challenge measured up to 6 secs; format: functional; details: Hindlimb
[12] = Activity at GABA(A) gated channel at 10 uM
[13] = biological target: Voltage-gated inwardly rectifying potassium channel KCNH2 (Homo sapiens, UniProt Q12809); assay: Inhibition of human ERG
Voltage-gated inwardly rectifying potassium channel KCNH2, sequence (Q12809 whole entry): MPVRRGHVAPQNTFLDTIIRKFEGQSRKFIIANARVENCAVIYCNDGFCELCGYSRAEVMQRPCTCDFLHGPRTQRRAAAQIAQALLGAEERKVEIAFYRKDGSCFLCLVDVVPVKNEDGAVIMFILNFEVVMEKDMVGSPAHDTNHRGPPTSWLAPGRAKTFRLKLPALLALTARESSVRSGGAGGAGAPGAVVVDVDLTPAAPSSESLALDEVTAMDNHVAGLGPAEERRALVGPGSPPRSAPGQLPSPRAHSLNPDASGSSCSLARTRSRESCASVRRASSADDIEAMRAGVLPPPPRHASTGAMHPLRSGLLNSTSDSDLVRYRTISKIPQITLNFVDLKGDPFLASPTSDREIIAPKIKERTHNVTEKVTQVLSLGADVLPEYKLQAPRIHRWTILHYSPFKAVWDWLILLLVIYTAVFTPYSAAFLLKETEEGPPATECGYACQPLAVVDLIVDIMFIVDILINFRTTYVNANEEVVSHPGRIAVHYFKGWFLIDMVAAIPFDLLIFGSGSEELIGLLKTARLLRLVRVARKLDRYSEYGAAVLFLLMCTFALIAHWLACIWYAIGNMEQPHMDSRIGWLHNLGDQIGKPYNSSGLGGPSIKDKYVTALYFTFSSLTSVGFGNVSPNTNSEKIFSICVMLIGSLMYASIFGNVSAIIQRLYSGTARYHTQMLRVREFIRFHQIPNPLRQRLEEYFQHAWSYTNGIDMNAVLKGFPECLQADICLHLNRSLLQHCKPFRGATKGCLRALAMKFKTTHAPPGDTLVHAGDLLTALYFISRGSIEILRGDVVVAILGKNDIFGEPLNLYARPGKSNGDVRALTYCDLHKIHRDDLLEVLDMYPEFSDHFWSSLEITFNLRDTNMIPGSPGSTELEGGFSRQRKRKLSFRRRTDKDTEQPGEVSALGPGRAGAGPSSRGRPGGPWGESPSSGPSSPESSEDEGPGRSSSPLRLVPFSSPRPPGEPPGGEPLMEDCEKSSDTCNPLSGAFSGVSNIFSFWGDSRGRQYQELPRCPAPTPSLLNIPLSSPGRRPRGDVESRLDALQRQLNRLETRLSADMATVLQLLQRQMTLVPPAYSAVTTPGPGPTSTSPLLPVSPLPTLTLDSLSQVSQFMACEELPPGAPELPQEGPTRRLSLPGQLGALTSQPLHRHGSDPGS

[14] = Oral bioavailability in Sprague-Dawley rat at 2 mg/kg; format: ADME, organism-based; details: in vivo
Rattus norvegicus [15] = assay: Antiepileptic activity in po dosed Sprague-Dawley rat assessed as latency in PTZ-induced seizure administered 30 mins prior to PTZ-challenge measured up to 15 minutes; format: functional
[16] = biological target: Sodium channel protein type 5 subunit alpha (Homo sapiens, UniProt Q14524); assay: Inhibition of NaV1.5
Rattus norvegicus [17] = assay: Toxicity in rat assessed as nonhemolytic anemia after 28 days administered with repeated doses; format: organism-based; details: in vivo, 672 h
Cynomolgus monkey = assay: Toxicity in cynomolgus monkey assessed as nonhemolytic anemia after 28 days administered with repeated doses; format: organism-based, Macaca fascicularis; details: in vivo, 672 h
Rattus norvegicus [18] = assay: Toxicity in po dosed rat assessed as nonhemolytic anemia after 14 days; format: organism-based; details: in vivo, 336 h

SMILES	IC50 [1] [µM]	EC50 [2] [µM]	also measured
O=C(Nc1ccc(Cl)nc1)c1ccc(F)c(C(F)(F)F)c1	3.4	0.42	–
CC(C)CSc1ccc(C(=O)Nc2ccc(Cl)nc2)cc1F	> 100	0.14	–
O=C(Nc1ccccn1)c1ccc(Cl)c(Cl)c1	–	–	EC50 [3]: > 10 µM
O=C(Nc1ccc(Cl)nc1)c1ccc(C(F)(F)F)cc1	2.9	0.32	–
O=C(Nc1ccc(Cl)nc1)c1ccccc1F	–	> 10	–
O=C(Nc1cccnc1)c1ccc(Cl)c(Cl)c1	–	–	EC50 [3]: 6 µM
O=C(Nc1cnc(Cl)nc1)c1cccc(C(F)(F)F)c1	35	4.3	EC50 [4]: 28 µM
O=C(Nc1ccc(O)nc1)c1ccc(F)c(F)c1	–	> 10	–
O=C(Nc1cnc(Cl)nc1)c1ccc(Cl)c(F)c1	49	0.41	EC50 [4]: 9 µM
N#Cc1cccc(C(=O)Nc2ccc(Cl)nc2)c1	–	> 10	–
O=C(Nc1cnc(Cl)nc1)c1cccc(F)c1	> 100	7.2	EC50 [4]: 23 µM
O=C(Nc1ccc(Cl)nc1)c1ccc(NCCc2ccccc2)c(F)c1	> 100	0.18	–
O=C(Nc1ccc(Cl)nc1)c1ccc(-c2ccccc2)cc1	> 30	0.26	–
O=C(Nc1ccc(Cl)nc1)c1ccccc1	> 100	1.6	–
CCOc1ccc(C(=O)Nc2ccc(Cl)nc2)cc1F	> 100	0.57	–
O=C(Nc1ccncc1)c1ccc(Cl)c(Cl)c1	–	–	EC50 [3]: > 10 µM
O=C(Nc1ccccc1)c1ccc(Cl)c(Cl)c1	–	–	EC50 [3]: > 10 µM
O=C(Nc1ccc(Cl)nc1)c1cccc(F)c1	77	1.1	–
COc1ccc(NC(=O)c2ccc(F)c(F)c2)cn1	–	> 10	–
O=C(Nc1ccc(Cl)nc1)c1ccc(F)cc1	66	0.98	–
NS(=O)(=O)c1ccc(C(=O)Nc2ccc(Cl)nc2)cc1	–	> 10	–
O=C(Nc1ccc(Cl)nc1)c1ccc(S(=O)(=O)Cc2ccc(F)cc2)c(F)c1	> 100	0.16	–
O=C(Nc1ccc(Cl)nc1)c1cccc(C(F)(F)F)c1	5.8	0.39	–
O=C(Nc1ccc(Cl)nc1)c1cccc(Cl)c1	41	0.27	–
O=C(Nc1ccc(N2CCOCC2)nc1)c1ccc(F)c(F)c1	–	7.8	–
O=C(Nc1ccc(Cl)nc1)c1ccc(C(F)(F)F)c(F)c1	3.4	0.37	–
Cc1ccc(C(=O)Nc2ccc(Cl)nc2)cc1C	> 100	0.69	–
O=C(Nc1cnc(Cl)nc1)c1ccc(F)c(F)c1	> 100	0.69	clearance [5]: 17.3 mL/min/kg; Ratio EC50 [6]: 20; IC50 [7]: > 30 µM; EC50 [4]: 14.3 µM; Vz/F (Rattus norvegicus [8]): 1.804 L/kg; Tmax [9]: 30 min; half-life [10]: 72 min; ED50 (Rattus norvegicus [11]): 1.5 mg/kg; Activity [12]: inactive; IC50 [13]: > 30 µM; bioavailability [14]: 63%; ED50 (Rattus norvegicus [15]): < 1 mg/kg; IC50 [16]: > 30 µM

SMILES	IC50 [1] [µM]	EC50 [2] [µM]	also measured
O=C(Nc1ccc(NC2CC2)nc1)c1ccc(F)c(F)c1	–	2.7	–
COc1cccc(C(=O)Nc2ccc(Cl)nc2)c1	–	5.5	–
N#Cc1ccc(NC(=O)c2ccc(F)c(F)c2)cn1	–	10	–
O=C(Nc1ccc(F)nc1)c1ccc(F)c(F)c1	–	4.8	–
O=C(Nc1ccc(Cl)nc1)c1ccc(Cl)c(F)c1	15	0.08	–
CC(C)CS(=O)(=O)c1ccc(C(=O)Nc2ccc(Cl)nc2)cc1F	54	0.26	–
O=C(Nc1ccc(Cl)nc1)c1ccc(Oc2ccccc2)cc1	1.9	0.01	–
CSc1ccc(NC(=O)c2ccc(F)c(F)c2)cn1	–	> 10	–
O=C(Nc1ccc(Cl)nc1)c1ccc(S(=O)(=O)c2ccc(F)cc2)c(F)c1	> 100	0.07	–
COc1ccc(C(=O)Nc2ccc(Cl)nc2)cc1F	> 100	3.2	–
Cc1ccc(C(=O)Nc2ccc(Cl)nc2)cc1F	33	0.28	–
O=C(Nc1ccc(C(F)(F)F)nc1)c1ccc(F)c(F)c1	–	> 10	–
O=C(Nc1ccc(Cl)nc1)c1ccc(Cl)cc1	15	–	–
O=C(Nc1ccc(Cl)nc1)c1ccc(SCc2ccc(F)cc2)c(F)c1	> 100	1.6	–
O=C(Nc1ccc(Cl)nc1)c1ccc(Cl)c(Cl)c1	17	0.67	–
O=C(Nc1ccc(Cl)nc1)c1ccc(Oc2ccccc2)c(F)c1	1.3	0.03	–
N#Cc1ccc(C(=O)Nc2ccc(Cl)nc2)cc1F	51	1.1	–
O=C(Nc1ccc(Cl)nc1)c1ccc(F)c(F)c1	41	0.38	Activity (Rattus norvegicus [17]): Toxic; Activity (Cynomolgus monkey): Toxic; ED50 (Rattus norvegicus [11]): 1.5 mg/kg; Activity (Rattus norvegicus [18]): Toxic; ED50 (Rattus norvegicus [15]): 2.2 mg/kg
O=C(Nc1ccc(N2CCCC2)nc1)c1ccc(F)c(F)c1	–	0.48	–
CC(C)Sc1ccc(C(=O)Nc2ccc(Cl)nc2)cc1F	5.8	0.11	–
Cc1ccc(NC(=O)c2ccc(F)c(F)c2)cn1	–	6.8	–
O=C(Nc1ccc(Cl)nc1)c1ccc(F)c(Cl)c1	22	0.19	–
O=C(Nc1cnc(Cl)nc1)c1cccc(Cl)c1	78	1.1	EC50 [4]: 14 µM
O=C(Nc1ccc(Cl)nc1)c1cccc(F)c1F	–	> 10	–
CC(C)Oc1ccc(C(=O)Nc2ccc(Cl)nc2)cc1F	> 100	0.17	–
Cc1ccc(C(=O)Nc2cnc(Cl)nc2)cc1F	93	0.6	EC50 [4]: 10 µM
O=C(Nc1ccc(Cl)nc1)c1ccc(Sc2ccc(F)cc2)c(F)c1	> 100	0.08	–
